How the values were obtained:
CCRF-CEM = assay: Cytotoxicity against human CEM cells; assay type: cell-based
Method in brief: (§1)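 Cytotoxicity was profiled in three cell types: primary human peripheral blood mononuclear (PBM) cells, CEM (a human T-cell-derived line) and Vero (African green monkey kidney epithelial cells).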

Hepatitis C virus = assay: Antiviral activity against Hepatitis C virus infected in human HuH7 cells assessed as viral RNA replication; assay type: functional, organism-based, Hepacivirus hominis; settings: Huh-7
Method in brief: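 Subgenomic HCV replicon in Huh7 cells; inhibition of HCV RNA replication measured by extraction and amplification of HCV RNA. Each concentration run in triplicate and reported as mean; EC50 derived.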

Huh-7 = assay: Cytotoxicity against human HuH7 cells; assay type: cell-based
Method in brief: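 Huh7 cytotoxicity measured together with the replicon antiviral assay, by extraction and amplification of ribosomal RNA. Each concentration run in triplicate and reported as mean.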

Vero = assay: Cytotoxicity against african green monkey Vero cells; assay type: cell-based; settings: chlorocebus sabaeus; method in brief: as §1
PBMC = assay: Cytotoxicity against human PBMC; assay type: cell-based; method in brief: as §1

Row | SMILES | CC50 (CCRF-CEM) | EC50 (Hepatitis C virus) | EC90 (Hepatitis C virus) | CC50 (Huh-7) | CC50 (Vero) | CC50 (PBMC)
1 | CC(C)(C)[C@H](NC(=O)NC1CCCCC1)C(=O)N1CC2(Cc3ccccc3C2)C1C(=O)NC(CC1CCC1)C(=O)C(=O)NC1CC1 (stereo not given in full) | 15 µM | 5.8 µM | 9.8 µM | 5.5 µM | 26 µM | 15 µM
2 | CCCC(NC(=O)C1N(C(=O)[C@@H](NC(=O)CC(C)(C)C)C(C)(C)C)CC12Cc1ccccc1C2)C(=O)C(=O)NC1CC1 (stereo not given in full) | 35 µM | > 10 µM | > 10 µM | > 10 µM | 46 µM | 44 µM
3 | CCCC(NC(=O)C1N(C(=O)[C@@H](NC(=O)NC(C)(C)C)C(C)(C)C)CC12Cc1ccccc1C2)C(=O)C(=O)NC1CC1 (stereo not given in full) | – | 13 µM | 31 µM | 27 µM | > 100 µM | > 100 µM
4 | CCCC(NC(=O)C1N(C(=O)[C@@H](NC(=O)[C@@H](NC(=O)c2cnccn2)C2CCCCC2)C(C)(C)C)CC12CCCCC2)C(=O)C(=O)NCCF (stereo not given in full) | 5.4 µM | 5.4 µM | 9.7 µM | > 10 µM | 21 µM | 32 µM
5 | CCCC(NC(=O)C1N(C(=O)[C@@H](NC(=O)Nc2ccc(OC)cc2)C(C)(C)C)CC12Cc1ccccc1C2)C(=O)C(=O)NC1CC1 (stereo not given in full) | – | > 10 µM | > 10 µM | > 10 µM | 43 µM | 22 µM
6 | CCCC(NC(=O)C1N(C(=O)[C@@H](NC(=O)[C@@H](NC(=O)c2cnccn2)C2CCCCC2)C(C)(C)C)CC12Cc1ccccc1C2)C(=O)C(=O)NC1CC1 (stereo not given in full) | 72 µM | > 10 µM | > 10 µM | > 10 µM | > 100 µM | > 100 µM
7 | CCCC(NC(=O)C1N(C(=O)[C@@H](NC(=O)NC2CCCC2)C(C)(C)C)CC12Cc1ccccc1C2)C(=O)C(=O)NC1CC1 (stereo not given in full) | – | > 10 µM | > 10 µM | > 10 µM | 95 µM | > 100 µM
8 | CCCC(NC(=O)C1CCN1C(=O)[C@@H](NC(=O)[C@@H](NC(=O)c1cnccn1)C1CCCCC1)C(C)(C)C)C(=O)C(=O)NCCOC (stereo not given in full) | 38 µM | > 10 µM | > 10 µM | > 10 µM | > 100 µM | > 100 µM
9 | CCCC(NC(=O)C1N(C(=O)[C@@H](NC(=O)NC2CCCCC2)C(C)(C)C)CC12Cc1ccccc1C2)C(=O)C(=O)NC1CC1 (stereo not given in full) | – | 8.9 µM | 30 µM | 8.2 µM | 44 µM | 30 µM

From ChEMBL document CHEMBL2440035, “Azetidines and spiro azetidines as novel P2 units in hepatitis C virus NS3 protease inhibitors” (Bioorg Med Chem Lett, 2013)
